These results are taken from ChEMBL document CHEMBL4330056, “Synthesis and Cytotoxic and Antiviral Profiling of Pyrrolo- and Furo-Fused 7-Deazapurine Ribonucleosides” (J Med Chem, 2018).

pIC50: −log10 of the molar value. Activity calls are given as the source filed them. The calls are words filed in the database; no cut-off is given here.

Data set [1] in a line: Cytotoxicity against human Hep2 cells assessed as reduction in cell viability after 3 days by CellTiter-Glo assay. The conditions noted are these: HEp-2 cells. The data set is classed as cell-based. In general terms: Cellular ATP, detected with luciferase, serves as a proxy for viable cell number.
A short description of data set [2]: Mitochondrial toxicity in human OCI-AML2 cells assessed as reduction in oxidative phosphorylation-based viability after 72 hrs by CellTiterGlo assay. The data set is classed as cell-based. The gist of the method: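 OCI-AML2 leukemia cells, which rely on mitochondrial OXPHOS, treated for 3 days in a survival assay; IC50 reported.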
In data set [3] the target is T1, Adenosine kinase (Homo sapiens, UniProt P55263). As to the kind of experiment: Drug metabolism in human BJ cells assessed as ADK-mediated compound phosphorylation by measuring parent compound level per 5x10^5 cells at 10 umol/L after 3 hrs by UPLC-MS/MS analysis. The data set is classed as ADME, cell-based. The settings on record: 10 µM. Summed up: (§1)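 BJ (normal) and HCT116 (malignant) cells exposed to nucleoside at 1 or 10 μmol/L for 1 or 3 h. Intracellular nucleoside and its monophosphate quantified against synthetic monophosphate standards. Values given as pmol per 5 × 10^5 cells.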
T1 sequence (P55263 whole entry): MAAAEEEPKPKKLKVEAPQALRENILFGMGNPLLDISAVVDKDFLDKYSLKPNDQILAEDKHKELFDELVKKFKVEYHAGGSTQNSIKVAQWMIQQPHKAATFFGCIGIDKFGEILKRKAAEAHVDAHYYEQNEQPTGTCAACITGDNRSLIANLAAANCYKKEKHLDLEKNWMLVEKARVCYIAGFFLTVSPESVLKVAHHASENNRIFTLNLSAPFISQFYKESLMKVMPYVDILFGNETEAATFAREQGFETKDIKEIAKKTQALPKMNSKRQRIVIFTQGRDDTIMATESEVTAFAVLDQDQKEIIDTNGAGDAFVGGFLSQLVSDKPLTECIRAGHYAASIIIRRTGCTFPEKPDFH

In data set [4] the target is T1, Adenosine kinase. As to the kind of experiment: Drug metabolism in human BJ cells assessed as ADK-mediated compound phosphorylation by measuring parent compound level per 5x10^5 cells at 1 umol/L after 1 hr by UPLC-MS/MS analysis. It counts as ADME, cell-based. The settings on record: 1 µM. Summed up:
as §1

A further data set relates to HCT-116. As to the kind of experiment: Antiproliferative activity against human HCT116 cells after 3 days by MTS assay. It counts as functional, cell-based. The conditions noted are these: HCT-116, 72 h. A general note: Tetrazolium assays rely on reduction of a dye to a coloured formazan, in cell work by metabolically active cells.
Data set [5] concerns OCI-AML2. The data set is described as follows: Mitochondrial toxicity in human OCI-AML2 cells assessed as effect on UQCRC2 protein expression at 1 to 5 times IC50 after 24 to 72 hrs by Western blot analysis. The data set is classed as cell-based. A general note: A western blot detects proteins with antibodies after separation by electrophoresis.
For data set [6], the target named is T1, Adenosine kinase. The data set is described as follows: Drug metabolism in human HCT116 cells assessed as ADK-mediated compound phosphorylation by measuring parent compound level per 5x10^5 cells at 10 umol/L after 3 hrs by UPLC-MS/MS analysis. It counts as ADME, cell-based. The settings on record: 10 µM. Summed up:
as §1

The subject of data set [7] is CCRF-CEM. The data set is described as follows: DNA incorporation activity in human CCRF-CEM assessed as dMP content per microgram of nucleic acid at 4.48 uM after 2.5 hrs […]. It counts as functional.
Data set [8] deals with T1, Adenosine kinase. As to the kind of experiment: Drug metabolism in human HCT116 cells assessed as ADK-mediated compound phosphorylation by measuring parent compound level per 5x10^5 cells at 10 umol/L after 1 hr by UPLC-MS/MS analysis. The conditions noted are these: 10 µM. It counts as ADME, cell-based. Summed up: as §1
For data set [9], the system named is CCRF-CEM. The data set is described as follows: Inhibition of DNA synthesis in human CCRF-CEM cells assessed as DNA synthesis level at 5 times IC50 concentration after 24 hrs by BrdU incorporation assay (reference value: 43.39%). The data set is classed as functional. On the set-up: scale not given: the % may be the effect or the level left.
Data set [10] is described as follows: Antiproliferative activity against human K562-TAX cells after 3 days by MTS assay. The settings on record: 72 h. It counts as functional, cell-based.
The target of data set [11] is T1, Adenosine kinase. As to the kind of experiment: Drug metabolism in human BJ cells assessed as ADK-mediated compound phosphorylation by measuring parent compound level per 5x10^5 cells at 1 umol/L after 3 hrs by UPLC-MS/MS analysis. The data set is classed as ADME, cell-based. The conditions noted are these: 1 µM. The gist of the method: as §1
Another data set relates to Human alphaherpesvirus 1. The data set is described as follows: Antiviral activity against human herpesvirus 1 HF infected in African green monkey Vero cells assessed as inhibited virus-induced cytopathic effect incubated for 3 days by XTT assay. It counts as functional, organism-based.
Data set [12] concerns the target T1, Adenosine kinase. As to the kind of experiment: Substrate activity at recombinant human ADK assessed as compound phosphorylation at 50 uM after 20 mins in presence of [3H]-adenosine by UPLC. It counts as ADME.
A further data set relates to DNA. The data set is described as follows: Induction of DNA damage in human U2OS cells transfected with 53BP1-GFP fusion gene assessed as increase in number of foci per nucleus at 1 to 5 times IC50 concentration measured at 1 hr intervals for 11 hrs by fluorescence-based assay. It counts as functional, cell-based. Summed up:
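U2OS osteosarcoma reporter line stably expressing 53BP1-GFP treated up to 11 h, with etoposide as the double-strand-break reference. 53BP1 foci in nuclei imaged by confocal microscopy (40× objective).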

Data set [13] has as its target T1, Adenosine kinase. The data set is described as follows: Drug metabolism in human BJ cells assessed as ADK-mediated compound phosphorylation by measuring parent compound level per 5x10^5 cells at 10 umol/L after 1 hr by UPLC-MS/MS analysis. It counts as ADME, cell-based. The conditions noted are these: 10 µM. The gist of the method:
as §1

For data set [14], the target named is T1, Adenosine kinase. As to the kind of experiment: Drug metabolism in human HCT116 cells assessed as ADK-mediated compound phosphorylation by measuring parent compound level per 5x10^5 cells at 1 umol/L after 3 hrs by UPLC-MS/MS analysis. It counts as ADME, cell-based. The settings on record: 1 µM. The gist of the method:
as §1

Data set [15] deals with OCI-AML2. The data set is described as follows: Mitochondrial toxicity in human OCI-AML2 cells assessed as reduction in SDHB protein expression at 1 to 5 times IC50 after 24 to 72 hrs by Western blot analysis. It counts as cell-based.
In data set [16] the target is T1, Adenosine kinase. As to the kind of experiment: Drug metabolism in human HCT116 cells assessed as ADK-mediated compound phosphorylation by measuring parent compound level per 5x10^5 cells at 1 umol/L after 1 hr by UPLC-MS/MS analysis. The data set is classed as ADME, cell-based. The settings on record: 1 µM. The gist of the method:
as §1

Data set [17] is described as follows: Protein binding in human plasma. The data set is classed as ADME, cell-free. The settings on record: read-out: PPB (converted).
In data set [18] the test system is CCRF-CEM. The data set is described as follows: DNA incorporation activity in human CCRF-CEM assessed as NMP content per microgram of nucleic acid at 4.48 uM after 2.5 hrs by […]. The data set is classed as functional. The gist of the method:
(§2)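 CCRF-CEM cells exposed to nucleoside for 2.5 h, then harvested at once. RNA and DNA isolated separately and enzymatically digested; nucleoside content of each nucleic acid fraction quantified by HPLC-MS.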

Data set [19] is described as follows: Chemical stability of the compound assessed as compound remaining after 60 mins relative to control. It counts as physicochemical. The settings on record: read-out: Stability.
Data set [20] deals with OCI-AML2. As to the kind of experiment: Mitochondrial toxicity in human OCI-AML2 cells assessed as inhibition of MT-CO2 gene expression at 1 to 5 times IC50 after 24 to 72 hrs by RT-PCR analysis. It counts as cell-based. The gist of the method: (§3)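 Expression of the mitochondrial genes MT-CO2 and MT-ND1 measured.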
In data set [21] the test system is CCRF-CEM. As to the kind of experiment: RNA incorporation activity in human CCRF-CEM assessed as NMP content per microgram of nucleic acid at 4.48 uM after 2.5 hrs […]. The data set is classed as functional.
In data set [22] the test system is OCI-AML2. The data set is described as follows: Mitochondrial toxicity in human OCI-AML2 cells assessed as reduction in CO2 protein expression at 1 to 5 times IC50 after 24 to 72 hrs by Western blot analysis. The data set is classed as cell-based.
The subject of data set [23] is OCI-AML2. The data set is described as follows: Mitochondrial toxicity in human OCI-AML2 cells assessed as effect on ATP5A protein expression at 1 to 5 times IC50 after 24 to 72 hrs by Western blot analysis. The data set is classed as cell-based.
In data set [24] the test system is OCI-AML2. The data set is described as follows: Mitochondrial toxicity in human OCI-AML2 cells assessed as inhibition of MT-ND1 gene expression at 1 to 5 times IC50 after 24 to 72 hrs by RT-PCR analysis. It counts as cell-based. Summed up: as §3
A further data set relates to HeLa S3. As to the kind of experiment: Antiproliferative activity against human HeLaS3 cells after 72 hrs by XTT assay. The settings on record: HeLa S3, 72 h. The data set is classed as functional, cell-based.
For data set [25], the system named is CCRF-CEM. As to the kind of experiment: RNA incorporation activity in human CCRF-CEM assessed as NMP content per microgram of nucleic acid at 3.52 uM after 2.5 hrs by […]. The data set is classed as functional. Summed up: as §2
Data set [26] relates to CCRF-CEM. As to the kind of experiment: DNA incorporation activity in human CCRF-CEM assessed as NMP content per microgram of nucleic acid at 3.52 uM after 2.5 hrs by […]. It counts as functional. The gist of the method: as §2

`Cc1ncnc2c1c1occc1n2[C@@H]1O[C@H](CO)[C@@H](O)[C@H]1O`: the CC50 (commonly the concentration giving 50% cytotoxicity) at 72 h in data set [1] was over 44.4 µM. In addition, the IC50 (in general, the concentration needed to halve the response being measured) at 72 h in data set [2] was 0.34 µM. Besides, the Drug metabolism was determined as 464.66 pmol at Adenosine kinase [3]; 155.12 pmol at Adenosine kinase [4]; 177.9 pmol on Adenosine kinase [6]; 119.93 pmol on Adenosine kinase [8]; 247.21 pmol at Adenosine kinase [11]; 338.91 pmol on Adenosine kinase [13]. Also, the Drug metabolism on Adenosine kinase [14] was 66.31 pmol; on Adenosine kinase [16], 27.92 pmol. In addition, the figures for the pIC50 (in the data set on HCT-116; in data set [10]; in the data set on HeLa S3) were 6.35, 5.16 and 5.66, respectively. For the same compound, the Activity entry is “Non-Toxic” in the data set on OCI-AML2 [5]; 15.4 fmol in the data set on CCRF-CEM [7]; 38.88% with CCRF-CEM [9]; 48% on Adenosine kinase [12]; “Toxic” in the data set with OCI-AML2 [15]; 14.3 fmol with CCRF-CEM [18]. Also, the Activity with CCRF-CEM [21] was 3.4 fmol; with OCI-AML2 [22], “Toxic”; in the data set on OCI-AML2 [23], “Non-Toxic”. For the same compound, the result in the data set on Human alphaherpesvirus 1 was inactive. Also, in the data set with DNA, the result was Active. The fraction unbound in data set [17] was 0.41. The remaining at 1 h in data set [19] came out at 99%. Further, the “inhibition (INH)” value in the data set with OCI-AML2 [20] and with OCI-AML2 [24] was 50% each time.
For `CSc1ncnc2c1c1occc1n2[C@@H]1O[C@H](CO)[C@@H](O)[C@H]1O`, the CC50 at 72 h in data set [1] is over 44.4 µM. In addition, the IC50 at 72 h in data set [2] was 0.19 µM. Also, the pIC50 (usually the IC50 on a negative log10 scale, so that one unit is a factor of ten) in the data set with HCT-116 was 6.66; in data set [10], 5.57; in the data set on HeLa S3 it was 5.53. Also, the Activity in the data set with CCRF-CEM [9] was found to be 41.8%; on Adenosine kinase [12], 56%. Further, in the data set with Human alphaherpesvirus 1, the result was inactive. Besides, the fraction unbound in data set [17] is 0.16. The remaining at 1 h in data set [19] was 99%. Further, the “inhibition (INH)” value in the data set with OCI-AML2 [20] and in the data set on OCI-AML2 [24] was 50% each time.
For `Cc1ncnc2c1c1c(ccn1C)n2[C@@H]1O[C@H](CO)[C@@H](O)[C@H]1O`, in [1], the cytotoxic concentration (CC50) at 72 h was over 44.4 µM. For the same compound, the Activity in the data set with CCRF-CEM [25] worked out at 3.74 fmol; in the data set with CCRF-CEM [9] it was 59.89%; in the data set on CCRF-CEM [26], 14.1 fmol; on Adenosine kinase [12], 42%. For the same compound, the Drug metabolism on Adenosine kinase [3] came to 753.01 pmol; at Adenosine kinase [4], 87.1 pmol; at Adenosine kinase [6], 476.53 pmol; on Adenosine kinase [8], 450.1 pmol; on Adenosine kinase [11], 173.96 pmol; on Adenosine kinase [13], 220.71 pmol. For the same compound, the Drug metabolism at Adenosine kinase [14] amounted to 136.87 pmol; on Adenosine kinase [16], 54.04 pmol. Moreover, the pIC50 was 6.48 in the data set with HCT-116, under 4.30 in [10] and 5.92 in the data set on HeLa S3. Also, the outcome in the data set with Human alphaherpesvirus 1 was inactive. In addition, the outcome in the data set with DNA was Active. Also, the fraction unbound in data set [17] was 0.71. In addition, in data set [19], the remaining at 1 h is 93%.
